In ChEMBL document CHEMBL2062455, “Daphmacromines A-J, alkaloids from Daphniphyllum macropodum” (J Nat Prod, 2012):

Key:
[1] = Toxicity in brine shrimp assessed as mortality at […] after 24 hrs by microscopic analysis; type: organism-based; conditions: artemia salina, in vivo; read-out: Activity
Method in brief: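 Artemia salina eggs hatched in artificial seawater for 48 h at 28 °C to give nauplii. Compounds dissolved in DMSO, then diluted in artificial seawater to 100, 50 and 10 mg/L and tested in triplicate, with DMSO control wells. 15−25 nauplii per well, covered plate, 28 °C, 24 h. Nonmotile nauplii were scored as dead under the microscope.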

HL-60 = experiment: Cytotoxicity against human HL60 cells after 48 hrs by MTT assay; type: functional, cell-based; conditions: HL-60, 48 h
Method in brief: (§1)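 Cells kept in DMEM or RPMI-1640 with 10% FBS at 37 °C, 5% CO2. Initial density 5 × 10^3 to 1 × 10^4 cells/mL. Adherent cells attached 12 h before dosing; suspension cells seeded just before dosing. Compounds at 40 μM, triplicate, 48 h, cisplatin and paclitaxel as positive controls. MTT then 4 h at 37 °C, SDS lysis, OD 595 nm. IC50 by Reed–Muench method.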

SMMC-7721 = experiment: Cytotoxicity against human SMMC7721 cells after 48 hrs by MTT assay; type: functional, cell-based; conditions: SMMC-7721, 48 h; method in brief: as §1
A549 = experiment: Cytotoxicity against human A549 cells after 48 hrs by MTT assay; type: functional, cell-based; conditions: A549, 48 h; method in brief: as §1
MCF7 = experiment: Cytotoxicity against human MCF7 cells after 48 hrs by MTT assay; type: functional, cell-based; conditions: MCF7, 48 h; method in brief: as §1
SW480 = experiment: Cytotoxicity against human SW480 cells after 48 hrs by MTT assay; type: functional, cell-based; conditions: SW480, 48 h; method in brief: as §1

Structure (SMILES)	mortality at 24 h [1] [%]	IC50 (HL-60) [µM]	IC50 (SMMC-7721) [µM]	IC50 (A549) [µM]	IC50 (MCF7) [µM]	IC50 (SW480) [µM]
COC(=O)[C@@H]1C[C@@]23C(=O)N4C[C@@H](CCC5=C2[C@@H]1CC5)[C@]3(CO)/C=C\C(=O)[C@H](C)C4	38.3	> 40	> 40	> 40	> 40	> 40
COC(=O)[C@@H]1C[C@@]23C4=C(CC[C@@H]5CN6C[C@@H](C)[C@@H](C=C[C@@]52C=O)[C@]63O)CC[C@@H]41 [DAPHHIMALENINE B]	64.9	> 40	> 40	> 40	> 40	> 40
CCOC(=O)[C@@H]1C[C@@]23CN(C)C[C@@H](CCC4=C2[C@@H]1CC4=O)C31CC[C@](CC)(OC)OC1 (stereo partly specified) [DAPHMACROMINE A]	41	> 40	> 40	> 40	> 40	> 40
CCOC(=O)[C@@H]1C[C@@]23CN(C)C[C@@H](CCC4=C2[C@H]1CC4=O)C31CC[C@](CC)(OC)OC1 (stereo partly specified) [DAPHMACROMINE B]	49.9	> 40	> 40	> 40	> 40	> 40
CCO[C@@]1(CC)CCC2(CO1)[C@@H]1CCC3=C4[C@H](CC3=O)[C@H](C(=O)OC)C[C@@]42CN(C)C1 (stereo partly specified) [DAPHMACROMINE C]	50.9	> 40	> 40	> 40	> 40	> 40
CCO[C@@]1(CC)CCC2(CO1)[C@@H]1CCC3=C4[C@@H](CC3=O)[C@H](C(=O)OC)C[C@@]42CN(C)C1 (stereo partly specified) [DAPHMACROMINE D]	53.8	> 40	> 40	> 40	> 40	> 40
CC[C@]1(OC)CCC2(CO1)[C@@H]1CCC3=C4[C@H](CC3=O)[C@H](C(=O)OC)C[C@@]42CN(C)C1 (stereo partly specified) [DAPHMACROMINE E]	70.9	> 40	> 40	> 40	> 40	> 40
CC[C@@]1(OC)CCC2(CO1)[C@@H]1CCC3=C4[C@H](CC3=O)[C@H](C(=O)OC)C[C@@]42CN(C)C1 (stereo partly specified) [DAPHMACROMINE F]	45	> 40	> 40	> 40	> 40	> 40
CC[C@]1(OC)CCC2(CO1)[C@@H]1CCC3=C4[C@@H](CC3=O)[C@H](C(=O)OC)C[C@@]42CN(C)C1 (stereo partly specified) [DAPHMACROMINE G]	67.7	> 40	> 40	> 40	> 40	> 40
COC(=O)[C@@H]1C[C@@]23CN(C)C[C@@H](CCC4=C2[C@H]1CC4=O)C31CC[C@@](O)(C(C)C)OC1 (stereo partly specified) [DAPHMACROMINE H]	–	> 40	> 40	> 40	> 40	> 40
CCC1=CCC2(CO1)[C@@H]1CCC3=C4[C@H](CC3=O)[C@H](C(=O)OC)C[C@@]42CN(C)C1 (stereo partly specified) [DAPHMACROMINE I]	64.6	> 40	> 40	> 40	> 40	> 40
COC(=O)[C@@H]1C[C@@]23CN(C)C[C@@H](CCC4=C2[C@@H]1CC4=O)C31CC=C(C(C)C)OC1 (stereo partly specified) [DAPHMACROMINE J]	55.2	> 40	> 40	> 40	> 40	> 40
COC(=O)[C@@H]1C[C@@]23C4=C(CC[C@@H]5CN6C[C@@H](C)[C@@H](C[C@@H](O)[C@@]52CO)[C@]63O)CC[C@@H]41 [DAPHNEZOMINE K]	0	> 40	> 40	> 40	> 40	> 40
COC(=O)[C@@H]1C[C@]23C4=NC[C@@H](C)[C@]45C[C@@H](OC(C)=O)[C@@]2(COC(C)=O)[C@H](CCC2=C3[C@@H]1CC2)[C@H]5O [DAPHTENIDINE C]	31.8	> 40	> 40	> 40	> 40	> 40
COC(=O)[C@@H]1C[C@@]23C4=C(CC[C@@H]5CN6C[C@@H](C)[C@@H](C[C@@H](OC(C)=O)[C@@]52COC(C)=O)C63)CC[C@@H]41 [DEOXYYUZURIMINE]	81.8	> 40	> 40	> 40	> 40	> 40
COC(=O)[C@@H]1C[C@@]23C4=C(CC[C@@H]5CN6C[C@H](C)[C@@](O)(C=C[C@@]52C=O)[C@]63O)CC[C@@H]41 [YUZURIMINE C]	80.6	> 40	> 40	> 40	> 40	> 40
COC(=O)[C@@H]1C[C@@]23C4=C(CC[C@@H]5CN6C[C@@H](C)[C@@H](C[C@@H](OC(C)=O)[C@@]52COC(C)=O)[C@]63O)CC[C@@H]41 [YUZURIMINE]	70.8	> 40	> 40	> 40	> 40	> 40
